In ChEMBL document CHEMBL3232903, “New pyrazolobenzothiazine derivatives as hepatitis C virus NS5B polymerase palm site I inhibitors” (J Med Chem, 2014):

Experiments:
[1] = Cytostatic activity against human Huh6 cells carrying HCV genotype 1b I389luc-ubi-neo/NS3-3'/5.1 replicon assessed as reduction in metabolic activity after 72 hrs by MTS assay; type: ADME, cell-based
How it was run: (§1)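 MTS assay measuring bioreduction to formazan, read as host-cell metabolism/proliferation in subgenomic genotype 1b replicon cells. It was run alongside RT-qPCR-based antiviral testing. Huh-9-13 replicon cells lack the luciferase reporter, carry different adaptive mutations and more HCV RNA than Huh-5-2. HuH6 replicon cells use a different host line from Huh-7 and have distinct adaptive mutations. CC50 is the concentration that halves MTS reduction.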

[2] = Induction of steatosis in human Huh-9-13 cells assessed as intracellular accumulation of neutral lipids at 90 uM by Nile Red staining; type: cell-based
How it was run: (§2)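 Huh-9-13 cells seeded at 25.000 cells/dish in complete DMEM without G418 at 37 °C, 5% CO2. Next day, compound (90 μM) or DMSO added for 3 days. Then stained 30 min with monodansylcadaverine (50 μM; ex 340/em 530 nm), LipidTOX Red (1/1000; ex 577/em 609 nm) or Nile Red (2 μg/mL; yellow-gold at ex 552/em 636 nm). Imaged by confocal microscopy.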

[3] = Selectivity index, ratio of CC50 for human Huh5-2 cells to EC50 for HCV genotype 1b I389luc-ubi-neo/NS3-3'/5.1 replicon infected in human Huh5-2 cells; set-up: species or system Huh-5-2
[4] = Inhibition of RNA-dependent RNA polymerase activity of HCV genotype 1b HC-J4 recombinant N-terminal histidine tagged C-terminal 21 aminoacids truncated NS5B polymerase after 1 hr by standard primer dependent elongation assay; set-up: species or system Hepatitis C virus isolate HC-J4
How it was run: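 Recombinant NS5BCΔ21 genotype 1b in a primer-dependent elongation assay. IC50 is the concentration halving enzyme activity in vitro; mean ± SD of two independent experiments in duplicate.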

[5] = Lipophilicity, log P of the compound by shake flask method; type: physicochemical; details: octanol/water
How it was run: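 Shake flask: compound dissolved in octanol, then 2.5 mL octanol with 2.5 mL water, sealed and agitated, 10 h to equilibrium. Each phase analysed by HPLC (C18, 50% ACN/50% H2O, 0.8 mL/min, UV).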

[6] = Apparent permeability of the compound after 5 hrs by PAMPA-GI model analysis; type: physicochemical
How it was run: (§3)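 PAMPA, gastrointestinal model. Donor 0.5 mM, diluted from 1 mM DMSO stock in phosphate buffer pH 7.4 (0.025 M). Filter coated with 1% w/v phosphatidylcholine in dodecane; acceptor 50% DMSO in buffer. Incubated 5 or 22 h at room temperature with gentle shaking. Both sides analysed by LC-UV at 254 nm, concentration from peak area. Papp in cm/s and % membrane retention calculated by equations; three plates on different days.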

[7] = Cytostatic activity against human Huh-9-13 cells carrying HCV genotype 1b I389luc-ubi-neo/NS3-3'/5.1 replicon assessed as reduction in metabolic activity after 72 hrs by MTS assay; type: ADME, cell-based; how it was run: as §1
[8] = system: Hepatitis C virus isolate HC-J4; test: Ratio of IC50 for HCV genotype 1b HC-J4 recombinant N-terminal histidine tagged C-terminal 21 aminoacids truncated NS5B polymerase M423T mutant at thumb site 2 to HCV genotype 1b HC-J4 recombinant N-terminal histidine tagged C-terminal 21 aminoacids truncated wild type NS5B polymerase
How it was run: (§4)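 Fold change is the mutant NS5BCΔ21 IC50 (M414T, M423T or P495L) divided by the wild-type IC50. Both were measured in a primer-dependent elongation assay, from two independent experiments in duplicate.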

[9] = target: RNA-directed RNA polymerase (Hepacivirus hominis, UniProt O39930, P495L); test: Inhibition of RNA-dependent RNA polymerase activity of HCV genotype 1b HC-J4 recombinant N-terminal histidine tagged C-terminal 21 aminoacids truncated NS5B polymerase P495L mutant at thumb site 1 after 1 hr by standard primer dependent elongation assay; set-up: species or system Hepatitis C virus isolate HC-J4
How it was run: (§5)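 Recombinant NS5BCΔ21 genotype 1b mutants, M414T, M423T and P495L, each run in a primer-dependent elongation assay as for wild-type enzyme. IC50 is the mean ± SD of two independent experiments in duplicate.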

[10] = system: Hepatitis C virus isolate HC-J4; test: Inhibition of RNA-dependent RNA polymerase activity of HCV genotype 1b HC-J4 recombinant N-terminal histidine tagged C-terminal 21 aminoacids truncated NS5B polymerase at 50 uM after 1 hr by standard primer dependent elongation assay
How it was run: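 Recombinant NS5BCΔ21 genotype 1b in a primer-dependent elongation assay. […] IC50 is the concentration halving enzyme activity in vitro; mean ± SD of two independent experiments in duplicate.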

Hepatitis C virus [11] = test: Antiviral activity against HCV genotype 1b […] replicon infected in human Huh9-13 cells assessed as decrease in replicon RNA content by RT-qPCR analysis; type: functional, cell-based, Hepacivirus hominis
How it was run: (§6)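 Subgenomic genotype 1b HCV replicon cells: Huh-9-13 (Huh-7 background, no luciferase reporter) and HuH6 (different adaptive mutations). EC50 from decrease in replicon RNA measured by RT-qPCR. Host-cell proliferation and metabolism checked in parallel by MTS assay.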

Hepatitis C virus [12] = test: Antiviral activity against HCV genotype 1b I389luc-ubi-neo/NS3-3'/5.1 replicon infected in human Huh5-2 cells assessed as inhibition of virus replication by luciferase assay; type: functional, cell-based, Hepacivirus hominis; details: Huh-5-2
[13] = Cytostatic activity against human Huh5-2 cells carrying HCV genotype 1b I389luc-ubi-neo/NS3-3'/5.1 replicon assessed as reduction in metabolic activity after 72 hrs by MTS assay; type: ADME, cell-based, Huh-5-2; details: huh-5-2, 72 h
How it was run: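 Replicon-bearing Huh-5-2 cells run in parallel with the antiviral read-out; CC50 is the concentration halving MTS bioreduction to formazan, taken as the antimetabolic effect on host cells; mean ± SD from at least three dose–response curves.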

[14] = Apparent permeability of the compound assessed as membrane retention after 22 hrs by PAMPA assay; type: physicochemical; how it was run: as §3
[15] = Cytotoxicity against human Huh5-2 cells carrying HCV genotype 1b I389luc-ubi-neo/NS3-3'/5.1 replicon assessed as cell morphological changes after 72 hrs by microscopic analysis; type: cell-based; details: huh-5-2, 72 h
How it was run: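 Huh-5-2 replicon cells examined by microscopy for changes in cell morphology after 72 h of compound treatment.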

[16] = Apparent permeability of the compound assessed as membrane retention after 5 hrs by PAMPA assay; type: physicochemical; how it was run: as §3
[17] = Induction of steatosis in human Huh-9-13 cells assessed as increase in size of lipid droplets at 90 uM by LipidTOX red staining; type: cell-based; how it was run: as §2
[18] = Apparent permeability of the compound after 22 hrs by PAMPA-GI model analysis; type: physicochemical; how it was run: as §3
[19] = system: Hepatitis C virus isolate HC-J4; test: Ratio of IC50 for HCV genotype 1b HC-J4 recombinant N-terminal histidine tagged C-terminal 21 aminoacids truncated NS5B polymerase M414T mutant at palm site 1 to HCV genotype 1b HC-J4 recombinant N-terminal histidine tagged C-terminal 21 aminoacids truncated wild type NS5B polymerase; how it was run: as §4
[20] = target: RNA-directed RNA polymerase (Hepacivirus hominis, UniProt O39930, M423T); test: Inhibition of RNA-dependent RNA polymerase activity of HCV genotype 1b HC-J4 recombinant N-terminal histidine tagged C-terminal 21 aminoacids truncated NS5B polymerase M423T mutant at thumb site 2 after 1 hr by standard primer dependent elongation assay; set-up: species or system Hepatitis C virus isolate HC-J4; how it was run: as §5
[21] = target: RNA-directed RNA polymerase (Hepacivirus hominis, UniProt O39930, M414T); test: Inhibition of RNA-dependent RNA polymerase activity of HCV genotype 1b HC-J4 recombinant N-terminal histidine tagged C-terminal 21 aminoacids truncated NS5B polymerase M414T mutant at palm site 1 after 1 hr by standard primer dependent elongation assay; set-up: species or system Hepatitis C virus isolate HC-J4; how it was run: as §5
[22] = system: Hepatitis C virus isolate HC-J4; test: Ratio of IC50 for HCV genotype 1b HC-J4 recombinant N-terminal histidine tagged C-terminal 21 aminoacids truncated NS5B polymerase P495L mutant at thumb site 1 to HCV genotype 1b HC-J4 recombinant N-terminal histidine tagged C-terminal 21 aminoacids truncated wild type NS5B polymerase; how it was run: as §4
[23] = Induction of phospholipidosis in human Huh-9-13 cells assessed as multilamellar bodies formation at 90 uM by monodansylcadaverine staining; type: cell-based; how it was run: as §2
Hepatitis C virus [24] = test: Antiviral activity against HCV genotype 1b I389luc-ubi-neo/NS3-3'/5.1 replicon infected in human Huh6 cells assessed as decrease in replicon RNA content by RT-qPCR analysis; type: functional, cell-based, Hepacivirus hominis; details: HuH-6; how it was run: as §6
[25] = Metabolic stability of the compound in human liver microsomes assessed as unmodified compound remaining after 60 mins; type: ADME; details: read-out: Stability
How it was run: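 Compound at 50 μM final (DMSO ≤2%) incubated 60 min at 37 °C with human liver microsomal protein (0.2 mg/mL) and an NADPH-generating system in 125 mM phosphate buffer, pH 7.4. Unmodified parent was quantified by LC–MS and reported as percentage remaining.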

Sequence of RNA-directed RNA polymerase (Hepacivirus hominis, UniProt O39930, M423T) (O39930 entry or part of it M423T): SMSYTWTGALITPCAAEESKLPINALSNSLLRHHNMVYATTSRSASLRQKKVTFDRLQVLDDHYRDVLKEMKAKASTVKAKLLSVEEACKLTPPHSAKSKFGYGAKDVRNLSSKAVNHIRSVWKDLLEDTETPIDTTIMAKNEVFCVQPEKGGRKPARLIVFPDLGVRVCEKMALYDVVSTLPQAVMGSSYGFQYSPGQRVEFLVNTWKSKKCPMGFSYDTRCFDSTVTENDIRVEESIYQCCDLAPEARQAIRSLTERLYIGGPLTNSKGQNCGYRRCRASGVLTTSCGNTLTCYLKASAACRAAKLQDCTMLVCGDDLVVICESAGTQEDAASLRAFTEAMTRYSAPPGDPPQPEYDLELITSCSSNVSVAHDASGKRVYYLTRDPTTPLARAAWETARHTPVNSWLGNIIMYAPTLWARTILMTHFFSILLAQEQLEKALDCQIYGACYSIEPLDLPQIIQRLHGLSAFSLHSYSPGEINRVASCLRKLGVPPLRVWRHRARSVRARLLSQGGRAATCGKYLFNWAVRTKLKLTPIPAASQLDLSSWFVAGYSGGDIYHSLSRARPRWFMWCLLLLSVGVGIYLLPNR
Sequence of RNA-directed RNA polymerase (Hepacivirus hominis, UniProt O39930, M414T) (O39930 entry or part of it M414T): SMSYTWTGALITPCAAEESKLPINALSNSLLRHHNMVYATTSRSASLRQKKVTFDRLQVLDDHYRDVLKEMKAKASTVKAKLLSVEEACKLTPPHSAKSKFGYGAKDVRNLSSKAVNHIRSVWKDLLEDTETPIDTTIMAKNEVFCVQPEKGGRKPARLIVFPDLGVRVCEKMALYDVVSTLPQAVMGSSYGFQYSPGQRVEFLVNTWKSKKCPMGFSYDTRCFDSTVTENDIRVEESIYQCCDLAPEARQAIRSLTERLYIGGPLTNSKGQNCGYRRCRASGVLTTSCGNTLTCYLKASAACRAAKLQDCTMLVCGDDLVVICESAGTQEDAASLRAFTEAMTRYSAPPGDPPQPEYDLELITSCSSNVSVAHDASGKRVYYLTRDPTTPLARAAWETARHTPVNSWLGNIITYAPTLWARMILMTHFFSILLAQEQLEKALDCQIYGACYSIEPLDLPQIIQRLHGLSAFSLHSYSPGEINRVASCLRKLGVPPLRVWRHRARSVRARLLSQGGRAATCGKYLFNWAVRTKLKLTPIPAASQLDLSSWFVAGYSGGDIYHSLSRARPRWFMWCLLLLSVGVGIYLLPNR
Sequence of RNA-directed RNA polymerase (Hepacivirus hominis, UniProt O39930, P495L) (O39930 entry or part of it P495L): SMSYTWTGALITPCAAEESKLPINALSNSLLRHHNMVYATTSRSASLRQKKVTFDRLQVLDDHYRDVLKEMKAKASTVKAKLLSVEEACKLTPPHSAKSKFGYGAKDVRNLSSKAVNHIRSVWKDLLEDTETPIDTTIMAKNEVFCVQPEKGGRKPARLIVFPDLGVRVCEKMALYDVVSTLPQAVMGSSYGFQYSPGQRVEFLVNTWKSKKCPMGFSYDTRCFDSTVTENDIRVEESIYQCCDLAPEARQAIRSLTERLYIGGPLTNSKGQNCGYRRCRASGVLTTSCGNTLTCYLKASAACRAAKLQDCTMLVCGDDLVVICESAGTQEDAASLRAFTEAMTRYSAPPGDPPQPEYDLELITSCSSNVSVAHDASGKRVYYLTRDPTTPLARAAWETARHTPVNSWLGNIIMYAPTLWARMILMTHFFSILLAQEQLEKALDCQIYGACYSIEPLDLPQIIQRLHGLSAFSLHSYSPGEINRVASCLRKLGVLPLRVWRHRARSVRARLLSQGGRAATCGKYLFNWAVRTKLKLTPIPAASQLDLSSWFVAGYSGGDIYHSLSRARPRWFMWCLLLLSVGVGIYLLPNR

Compound: CN1c2c(C(=O)Nc3ccc(NS(C)(=O)=O)cc3)nn(-c3cccc(Cl)c3)c2-c2ccccc2S1(=O)=O
- CC50 at 72 h [1]: > 90 µM
- Activity [2]: Toxic
- Ratio CC50/EC50 [3]: >18
- IC50 [4]: 4.3 µM
- logP [5]: 2.11
- Papp [6]: 2.3 ×10⁻⁶ cm/s
- CC50 [7]: > 90 µM
- Ratio IC50 [8]: 2.2
- IC50 [9]: 5.1 µM
- inhibition [10]: > 50%
- EC50 (Hepatitis C virus [11]): 7.6 µM
- EC50 (Hepatitis C virus [12]): 9.8 µM
- EC90 (Hepatitis C virus [12]): 41 µM
- CC50 [13]: > 179 µM
- R% [14]: 3.2%
- Activity [15]: Toxic
- R% [16]: 7.3%
- Activity [17]: Toxic
- Papp [18]: 4.2 ×10⁻⁶ cm/s
- Ratio IC50 [19]: 29.7
- IC50 [20]: 9.3 µM
- IC50 [21]: 128 µM
- Ratio IC50 [22]: 1.2
- Activity [23]: Non-toxic
- EC50 (Hepatitis C virus [24]): 14 µM
- remaining at 1 h [25]: 99.9%
